# Measured values as given in ChEMBL document CHEMBL1143716, “Analysis of crucial structural requirements of 2-substituted pyrimido[4,5-b][1,5]oxazocines as NK(1) receptor antagonist by axially chiral derivatives” (Bioorg Med Chem, 2007).
# Molecular target: Substance-P receptor (Cavia porcellus) (UniProt P30547)
# Assay: Antagonist activity at guinea pig NK1 receptor assessed as effect on ileum contractions
# Type: functional, tissue-based
# How it was run: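 Guinea pig ileum in organ bath with Tyrode's solution, 32 °C, gassed 95% O2/5% CO2, resting tension 1 g, 20 min equilibration. Pretreated 10 min with at least three concentrations of test compound in DMSO, then cumulative substance P concentration-response curve versus substance P control curve. KB by Schild method; means, n = 3–5.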
# Sequence of Substance-P receptor (Cavia porcellus) (P30547 whole entry): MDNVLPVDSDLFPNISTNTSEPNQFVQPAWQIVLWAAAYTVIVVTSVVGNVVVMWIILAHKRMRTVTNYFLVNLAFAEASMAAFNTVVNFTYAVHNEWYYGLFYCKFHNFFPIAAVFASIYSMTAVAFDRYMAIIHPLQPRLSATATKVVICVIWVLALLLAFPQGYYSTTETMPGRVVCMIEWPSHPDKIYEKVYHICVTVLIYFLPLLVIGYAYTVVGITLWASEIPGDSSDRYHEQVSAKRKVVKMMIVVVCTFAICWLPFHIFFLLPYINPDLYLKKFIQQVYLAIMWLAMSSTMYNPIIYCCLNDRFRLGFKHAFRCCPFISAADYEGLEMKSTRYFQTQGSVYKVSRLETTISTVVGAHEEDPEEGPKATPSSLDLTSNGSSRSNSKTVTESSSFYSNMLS
row,Structure (SMILES),Kb [nM]
1,Cc1ccccc1-c1nc(N(C)C)nc2c1C(=O)N(Cc1cc(C(F)(F)F)cc(C(F)(F)F)c1)CCCO2,0.679
2,CC(=O)N1CCN(c2nc3c(c(-c4ccccc4C)n2)C(=O)N(Cc2cc(C(F)(F)F)cc(C(F)(F)F)c2)C[C@@H](C)CO3)CC1,0.345
3,CC(=O)N1C(C)CN(c2nc3c(c(-c4ccccc4C)n2)C(=O)N(Cc2cc(C(F)(F)F)cc(C(F)(F)F)c2)C[C@H](C)CO3)CC1C (some centres not stated),0.217
4,CC(=O)N1C(C)CN(c2nc3c(c(-c4ccccc4C)n2)C(=O)N(Cc2cc(C(F)(F)F)cc(C(F)(F)F)c2)CCCO3)CC1C (configuration not stated),0.679
5,CC(=O)N1CCN(c2nc3c(c(-c4ccccc4C)n2)C(=O)N(Cc2cc(C(F)(F)F)cc(C(F)(F)F)c2)C[C@H](C)CO3)CC1,0.139

# The next lines start with the values.
row,Kb [nM],Structure (SMILES)
1,0.105,CC(=O)N1CCN(c2nc3c(c(-c4ccccc4C)n2)C(=O)N(Cc2cc(C(F)(F)F)cc(C(F)(F)F)c2)CCCO3)CC1
2,11.6,Cc1ccccc1-c1ncnc2c1C(=O)N(Cc1cc(C(F)(F)F)cc(C(F)(F)F)c1)CCCO2
3,52.9,Cc1ccccc1-c1nc(N(C)C)nc2c1C(=O)N(Cc1cc(C(F)(F)F)cc(C(F)(F)F)c1)C[C@@H](C)CO2
4,0.545,CC(=O)N1C(C)CN(c2nc3c(c(-c4ccccc4C)n2)C(=O)N(Cc2cc(C(F)(F)F)cc(C(F)(F)F)c2)C[C@@H](C)CO3)CC1C (some centres not stated)
5,0.427,Cc1ccccc1-c1nc(N(C)C)nc2c1C(=O)N(Cc1cc(C(F)(F)F)cc(C(F)(F)F)c1)C[C@H](C)CO2
6,162,Cc1ccccc1-c1ncnc2c1C(=O)N(Cc1cc(C(F)(F)F)cc(C(F)(F)F)c1)C[C@@H](C)CO2
7,12.6,Cc1ccccc1-c1ncnc2c1C(=O)N(Cc1cc(C(F)(F)F)cc(C(F)(F)F)c1)C[C@H](C)CO2
